Results on 16 compounds are retold here after ChEMBL document CHEMBL1125801, “Fluorinated colchicinoids: antitubulin and cytotoxic properties” (J Med Chem, 1991).

One may read the logP as the decadic logarithm of the partition coefficient of the neutral form, usually between octanol and water. Low readings indicate a more hydrophilic compound, high ones a more lipophilic compound.

Series [1] has as its system J774.2. Briefly: Cytotoxic activity against mouse macrophage cell line J774.2. It is filed as functional. To be noted: read-out: ED50 (the source's name).
Series [2] deals with P388. Briefly: Cytotoxic activity against P388 mouse lymphocytic leukemia cell line. It is filed as functional. The following applies: read-out: ED50 (the source's name).
The subject of series [3] is P388. Briefly: Cytotoxic activity against P388 mouse lymphocytic leukemia cell line (doxorubicin resistant). The following applies: read-out: ED50 (the source's name). The series is classed as functional.
Series [4] is described as follows: Retention time of the compound. It is filed as ADME.
The nature of series [5]: Partition coefficient (logP). It is filed as physicochemical. To be noted: octanol/water.
The subject of series [6] is J774. Briefly: Cytotoxic activity against mouse macrophage cell line J7.VBL-1. It is filed as functional. The following applies: read-out: ED50 (the source's name).
The subject of series [7] is J774. Briefly: (§1) Cytotoxic activity against mouse macrophage cell line J7.COL-100. It is filed as functional. The following applies: read-out: ED50 (the source's name).
The target of series [8] is T1, Tubulin (Bos taurus) (UniProt Q6B856+Q862L2+Q862F3). To be noted: at 2 µM.
Series [9] addresses T1, Tubulin (Bos taurus). The following applies: at 5 µM.
The target in series [10] is T1, Tubulin (Bos taurus). The following applies: at 5 µM. This is another data set of the same source.
For series [11], the target named is T1, Tubulin (Bos taurus). The following applies: at 2 µM. The source holds these as a separate data set.
A short description of series [12]: Retention time of the compound; NT-Not Tested. The series is classed as ADME.
Series [13] deals with J774.2. Briefly: Cytotoxic activity against mouse macrophage cell line J774.2 after 72 hr. It is filed as functional. The following applies: J774.2, 72 h, read-out: ED50 (the source's name). Put shortly: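 Mouse macrophage-like J774.2 (wild type) cells were incubated with or without drug for 72 h, before controls reached confluency, in triplicate per concentration.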
Series [14] deals with J774. The series is described as §1. The series is classed as functional. To be noted: J774, read-out: ED50. Put shortly:
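Colchicine-resistant variant of mouse macrophage-like J774.2, kept in 100 μM colchicine. Cells were exposed with or without drug in triplicate per concentration for 72 h, ending before controls reached confluency, and then living cells were counted.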

`COc1cc2c(c(OC)c1OC)-c1cc/c(=N/CCF)c(O)cc1C(NC(C)=O)CC2` (configuration not stated): the EC50 is 0.15 µM in the series on J774.2 [1]; 0.023 µM in the series on P388 [2]; 0.47 µM in the series on P388 [3]; 4.8 µM in the series with J774 [6]; 32 µM in the series with J774 [7]. In series [4], this compound yielded a tR of 5.1 min. For the same compound, the logP in series [5] came to 1.7.
Turning to `COc1c(O)cc2c(c1OC)-c1ccc(SC)c(=O)cc1C(NC(C)=O)CC2` (configuration not stated), the tR in [4] turned out to be 3.8 min. In series [5], this compound had a logP of 1.43.
Regarding `COc1cc2c(c(OC)c1O)-c1ccc(OC)c(=O)cc1C(NC(=O)C(F)(F)F)CC2` (configuration not stated), the ITP was determined as 24% at Tubulin (Bos taurus) [8], 35% at Tubulin (Bos taurus) [9], 47% at Tubulin (Bos taurus) [10] and 17% at Tubulin (Bos taurus) [11]. Further, the EC50 was 0.04 µM in the series with J774.2 [1]; 0.04 µM in the series on P388 [2]; 0.12 µM in the series with P388 [3]; 5 µM in the series on J774 [6]; 10.5 µM in the series on J774 [7]. In series [4], this compound registered a tR of 3.8 min. The same compound came in with a lipophilicity (logP) in series [5] of 1.67.
As for `CC/N=c1/ccc2c(cc1O)C(NC(C)=O)CCc1cc(OC)c(OC)c(OC)c1-2` (configuration not stated), the EC50 turned out to be 0.01 µM with J774.2 [1]; 0.005 µM in the series on P388 [2]; 0.32 µM in the series on P388 [3]; 1.9 µM in the series with J774 [6]; 15 µM in the series with J774 [7]. The tR in series [4] turned out to be 7.5 min. In series [5], the logP came to 2.34.
For the compound `COc1cc2c(c(OC)c1OC)-c1ccc(OC)c(=O)cc1[C@@H](NC(=O)C(F)(F)F)CC2`, the EC50 with J774.2 [1] came out at 0.01 µM; in the series with P388 [2], 0.004 µM; in the series on P388 [3], 0.04 µM; with J774 [6], 0.8 µM; in the series on J774 [7] it was 14 µM. Further, the tR in [4] was determined as 5.4 min. This compound displayed a logP in [5] of 1.72.
`COc1cc2c(c(OC)c1OC)-c1ccc(=O)c(OC)cc1C(NC(C)=O)CC2` (configuration not stated): the EC50 in the series on J774.2 [1] is 5.6 µM; in the series on P388 [2], 15 µM; with P388 [3], 15 µM; with J774 [6], > 50 µM. This compound yielded a tR in [12] of 3.9 min. Also, the logP in series [5] was found to be 1.
In the case of `COc1cc2c(c(OC)c1OC)-c1cc/c(=N/CC(F)(F)F)c(O)cc1C(NC(=O)C(F)(F)F)CC2` (configuration not stated), the ITP is 30% on Tubulin (Bos taurus) [8], 45% at Tubulin (Bos taurus) [9], 35% on Tubulin (Bos taurus) [10] and 15% on Tubulin (Bos taurus) [11]. Moreover, the EC50 turned out to be 0.05 µM with P388 [2]; 0.09 µM in the series on P388 [3]; 2.9 µM in the series on J774 [6]; 0.2 µM in the series on J774.2 [13]; 8.8 µM with J774 [7]. In series [4], this compound returned a tR of 10.6 min. The same compound returned a logP in [5] of 1.36.
With `COc1cc2c(c(OC)c1OC)-c1ccc(=O)c(OC)cc1C(NC(=O)C(F)(F)F)CC2` (configuration not stated), the EC50 with J774.2 [1] was 3.9 µM; in the series on P388 [2] it was 1.5 µM; in the series with P388 [3], 13 µM; with J774 [6], > 20 µM. Also, the ITP at Tubulin (Bos taurus) [9] (at 100 µM) was found to be 10%. The compound also gave a tR in [12] of 5.9 min. Further, the lipophilicity (logP) in series [5] is 2.08.
For `COc1cc2c(c(OC)c1OC)-c1ccc(=N)c(O)cc1C(NC(C)=O)CC2` (configuration not stated), the EC50 in the series with J774.2 [1] came to 0.02 µM; in the series with P388 [2] it was 0.013 µM; with P388 [3], 0.4 µM; with J774 [6], 15 µM; in the series with J774 [7] it was 70 µM. The compound also had a tR in [4] of 4 min. The logP in series [5] came out at 0.3.
With `COc1cc2c(c(OC)c1OC)-c1ccc(=N)c(O)cc1C(NC(=O)C(F)(F)F)CC2` (configuration not stated), the ITP on Tubulin (Bos taurus) [8] came to 48%; on Tubulin (Bos taurus) [9], 82%; at Tubulin (Bos taurus) [10] it was 79%; on Tubulin (Bos taurus) [11], 42%. Further, the EC50 in the series with J774.2 [1] turned out to be 0.01 µM; with P388 [2] it was 0.013 µM; in the series with P388 [3] it was 0.06 µM; in the series with J774 [6], 1.3 µM; in the series on J774 [7] it was 4.5 µM. The same compound returned a tR in [4] of 5.7 min. This compound returned a logP in series [5] of 2.32.
For the compound `COc1cc2c(c(OC)c1OC)-c1ccc(OC)c(=O)cc1[C@@H](NC(C)=O)CC2` [COLCHICINE], the EC50 in the series on J774.2 [1] was 0.06 µM; with P388 [2], 0.012 µM; in the series with P388 [3], 0.47 µM; in the series with J774 [6] it was 17 µM; in the series with J774 [7] it was 200 µM. The compound further displayed a tR in series [4] of 3.9 min. The logP in series [5] was found to be 0.6.
`COc1cc2c(c(OC)c1O)-c1ccc(OC)c(=O)cc1C(NC(C)=O)CC2` (configuration not stated): the EC50 in the series on J774.2 [1] is 0.3 µM; in the series on P388 [2] it was 0.095 µM; in the series on P388 [3], 1.22 µM; in the series with J774 [6], 62.5 µM; in the series on J774 [7] it was 140 µM. In [4], this compound displayed a tR of 3 min. The logP in series [5] was 0.48.
`COc1cc2c(c(OC)c1OC)-c1ccc(=O)c(O)cc1C(NC(=O)C(F)(F)F)CC2` (configuration not stated): the EC50 in the series with J774.2 [1] came to 3 µM; with P388 [2], 3 µM; in the series with P388 [3], 6 µM; in the series with J774 [6], 20 µM; with J774 [7] it was 4.9 µM. This compound had an ITP on Tubulin (Bos taurus) [9] (at 100 µM) of 44%. Moreover, in series [5], the logP worked out at 1.82.
`COc1c(O)cc2c(c1OC)-c1ccc(SC)c(=O)cc1C(NC(=O)C(F)(F)F)CC2` (configuration not stated): in series [4], the tR amounted to 5.3 min. Also, in series [5], the log partition coefficient (logP) was found to be 2.61.
Regarding `COc1cc2c(c(OC)c1OC)-c1ccc(=O)c(O)cc1C(NC(C)=O)CC2` (configuration not stated), the EC50 with J774.2 [1] is 3.1 µM; with P388 [2], 1.2 µM; in the series with P388 [3] it was 10 µM; in the series with J774 [6], > 50 µM; in the series with J774 [14], > 1000 µM. The compound further displayed a logP in [5] of 1.2.
As for `COc1cc2c(c(OC)c1OC)-c1cc/c(=N/CC(F)(F)F)c(O)cc1C(NC(C)=O)CC2` (configuration not stated), the EC50 was found to be 0.19 µM in the series with J774.2 [1]; 0.051 µM in the series with P388 [2]; 0.9 µM in the series with P388 [3]; 17 µM in the series with J774 [6]; 50 µM in the series on J774 [7]. This compound showed a tR in series [4] of 7.4 min. In series [5], this compound displayed a logP of 1.45.
